In ChEMBL document CHEMBL4033782, “Structural Modification of Natural Product Tanshinone I Leading to Discovery of Novel Nitrogen-Enriched Derivatives with Enhanced Anticancer Profile and Improved Drug-like Properties” (J Med Chem, 2018):
Active and inactive are the calls of the source. No cut-off for these calls is given here.

Experiments:
[1] = Half life in human liver microsomes at 0.1 uM up to 60 mins by LC-MS/MS analysis; assay type: ADME, microsome
Summary of the method: (§1)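 Compound at 0.1 μM final (0.01% DMSO, 0.005% BSA) incubated at 37 °C with human, rat or mouse liver microsomes (0.33 mg/mL protein) in 0.1 M Tris/HCl pH 7.4, with 5 mM MgCl2 and 1 mM NADPH. Samples taken at 0, 7, 17, 30 and 60 min, quenched by methanol precipitation, centrifuged, and parent measured by LC-MS/MS. T1/2 and Clint derived.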

Liver [2] = test: Intrinsic clearance in mouse liver microsomes assessed per mg protein up to 60 mins by LC-MS/MS analysis; assay type: ADME, microsome; conditions: 1 h; summary of the method: as §1
KB = test: Antiproliferative activity against human KB cells after 72 hrs by sulforhodamine B assay; assay type: functional, cell-based
Summary of the method: (§2)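 Cells grown in ATCC-specified medium with 10% heat-inactivated FBS, penicillin/streptomycin and 10 mM Hepes, at 37 °C under 5% CO2. Seeded, cultured overnight, then exposed to gradient concentrations for 72 h. Growth read by SRB staining; inhibition % = [1−(A450 treated/A450 control)]×100. IC50 obtained by the Logit method from independent experiments.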

[3] = Oral bioavailability in Sprague-Dawley rat at 3.90 mg/kg by LC-ESI-MS/MS analysis; assay type: ADME, organism-based; conditions: in vivo, 3.9 mg/kg
HCT-116 [4] = test: Induction of apoptosis in human HCT116 cells pretreated with Z-VAD-FMK pan-caspase inhibitor for 1 hr assessed as early apoptotic cells at 2 uM after 48 hrs by Annexin V-FITC/propidium iodide staining-based FACS analysis (reference value: 1.34%); assay type: functional; set-up: scale not given: the % may be the effect or the level left
Liver [5] = test: Intrinsic clearance in rat liver microsomes assessed per mg protein up to 60 mins by LC-MS/MS analysis; assay type: ADME, microsome; conditions: 1 h
Summary of the method: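 Liver microsomes (0.33 mg/mL protein) in 0.1 M Tris/HCl pH 7.4 with 5 mM MgCl2, 1 mM NADPH, compound at 0.1 μM final (0.01% DMSO, 0.005% BSA), 37 °C; samples at 0, 7, 17, 30, 60 min quenched in methanol, centrifuged, LC-MS/MS; T1/2 and Clint per g protein derived.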

[6] = Half life in Sprague-Dawley rat at 3.90 mg/kg, po by LC-ESI-MS/MS analysis; assay type: ADME, organism-based; conditions: in vivo, 3.9 mg/kg
[7] = Antiproliferative activity against human KB/VCR cells after 72 hrs by sulforhodamine B assay; assay type: functional, cell-based; summary of the method: as §2
HCT-116 [8] = test: Induction of apoptosis in human HCT116 cells pretreated with Z-VAD-FMK pan-caspase inhibitor for 1 hr assessed as late apoptotic cells at 2 uM after 48 hrs by Annexin V-FITC/propidium iodide staining-based FACS analysis (reference value: 3.15%); assay type: functional; set-up: scale not given: the % may be the effect or the level left
HCT-116 [9] = test: Induction of apoptosis in human HCT116 cells assessed as late apoptotic cells at 2 uM after 48 hrs by Annexin V-FITC/propidium iodide staining-based FACS analysis (reference value: 5.74%); assay type: functional
HCT-116 [10] = test: Induction of apoptosis in human HCT116 cells pretreated with Z-VAD-FMK pan-caspase inhibitor for 1 hr assessed as cleavage of PARP at 2 uM after 48 hrs by Western blot analysis; assay type: functional, cell-based
Summary of the method: (§3)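 HCT116 cells, with or without a 1 h pretreatment with 20 μM Z-VAD-FMK, exposed for 48 h. Lysed on ice in Hepes/NaCl/Triton X-100 buffer with protease/phosphatase inhibitors and clarified at 12,000×g. Equal protein run by SDS-PAGE, blotted to nitrocellulose, probed overnight at 4 °C for PARP, caspase 3, caspase 7 and β-actin. HRP secondaries, ECL detection.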

HCT-116 [11] = test: Induction of apoptosis in human HCT116 cells assessed as cleavage of PARP at 2 uM after 48 hrs by Western blot analysis; assay type: functional, cell-based; summary of the method: as §3
Liver [12] = test: Half life in mouse liver microsomes at 0.1 uM up to 60 mins by LC-MS/MS analysis; assay type: ADME, microsome; conditions: microsomes, 1 h, 0.1 µM; summary of the method: as §1
[13] = Aqueous solubility of the compound by HPLC method; assay type: physicochemical; conditions: buffer
Summary of the method: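 Solubility determined by an HPLC method, with one-point calibration against standards of known concentration. Mean ± SD of at least three independent experiments.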

HCT-116 [14] = test: Induction of apoptosis in human HCT116 cells assessed as activation of caspase 3/7 at 1.0 to 4.0 uM after 24 hrs by Caspase-Glo 3/7 assay
HCT-116 [15] = test: Induction of apoptosis in human HCT116 cells pretreated with Z-VAD-FMK pan-caspase inhibitor for 1 hr assessed as activation of caspase 3/7 at 2 uM after 48 hrs by Western blot analysis; assay type: functional, cell-based; summary of the method: as §3
[16] = Half life in rat liver microsomes at 0.1 uM up to 60 mins by LC-MS/MS analysis; assay type: ADME, microsome; summary of the method: as §1
HCT-116 [17] = test: Induction of apoptosis in human HCT116 cells assessed as activation of caspase 3/7 at 2 uM after 48 hrs by Western blot analysis; assay type: functional, cell-based; summary of the method: as §3
Liver [18] = test: Intrinsic clearance in human liver microsomes assessed as per mg protein up to 60 mins by LC-MS/MS analysis; assay type: ADME, microsome; conditions: 1 h; summary of the method: as §1
HCT-116 [19] = test: Induction of apoptosis in human HCT116 cells assessed as early apoptotic cells at 2 uM after 48 hrs by Annexin V-FITC/propidium iodide staining-based FACS analysis (reference value: 2.35%); assay type: functional

- half-life at 0.1 µM [1]: 6.45 min
- intrinsic clearance (Liver [2]): Nd(Unstable)
- IC50 (KB): 5.87 µM
- bioavailability [3]: 0%
- intrinsic clearance (Liver [5]): 836 mL/min/g
- half-life [6]: 10.2 min
- t1/2 (Liver [12]): Nd(Unstable)
- solubility [13]: < 0.1 µg/mL
- half-life at 0.1 µM [16]: 2.51 min
- intrinsic clearance (Liver [18]): 325 mL/min/g
Compound: Cc1coc2c1C(=O)C(=O)c1c-2ccc2c(C)cccc12 [TANSHINONE I]
- Activity (HCT-116 [4]): 4.24%
- IC50 [7]: 4.4 µM
- Activity (HCT-116 [8]): 7.11%
- Activity (HCT-116 [9]): 5.46%
- Activity (HCT-116 [10]): inactive
- Activity (HCT-116 [11]): inactive
- Activity (HCT-116 [14]): inactive
- Activity (HCT-116 [15]): inactive
- Activity (HCT-116 [17]): inactive
- Activity (HCT-116 [19]): 3.81%
